Laboratory results from ChEMBL document CHEMBL1122677, “Ring-substituted 1,2-dialkylated 1,2-bis(hydroxyphenyl)ethanes. 3. Synthesis, estrogen receptor binding affinity, and evaluation of antiestrogenic and mammary tumor inhibiting activity of 2,2'-disubstituted butestrols and 6,6'-disubstituted metabutestrols” (1984).

What was measured:
[1] = target: Estrogen receptor (Bos taurus) (UniProt Q9XSB5+P49884); test: Displacement of [3H]-estradiol from calf uterine estrogen receptor; assay type: protein assay
In short: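 Calf uterine cytosol incubated with [³H]estradiol and competitor at six concentrations, 4 °C for 16 h. Dextran-coated charcoal stopped incubation; supernatant radioactivity counted after centrifugation. Percent bound plotted vs log concentration; the molar concentrations of estradiol and test compound halving radioligand binding were read off and expressed as relative binding affinity.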

[2] = target: T1, Estrogen receptor (Mus musculus) (UniProt O08537+P19785); test: Uterotrophic effect in mice at 10 ug (alpha=0.01); assay type: functional, tissue-based; conditions: Uterus
T1 sequence (O08537 whole entry, looked up): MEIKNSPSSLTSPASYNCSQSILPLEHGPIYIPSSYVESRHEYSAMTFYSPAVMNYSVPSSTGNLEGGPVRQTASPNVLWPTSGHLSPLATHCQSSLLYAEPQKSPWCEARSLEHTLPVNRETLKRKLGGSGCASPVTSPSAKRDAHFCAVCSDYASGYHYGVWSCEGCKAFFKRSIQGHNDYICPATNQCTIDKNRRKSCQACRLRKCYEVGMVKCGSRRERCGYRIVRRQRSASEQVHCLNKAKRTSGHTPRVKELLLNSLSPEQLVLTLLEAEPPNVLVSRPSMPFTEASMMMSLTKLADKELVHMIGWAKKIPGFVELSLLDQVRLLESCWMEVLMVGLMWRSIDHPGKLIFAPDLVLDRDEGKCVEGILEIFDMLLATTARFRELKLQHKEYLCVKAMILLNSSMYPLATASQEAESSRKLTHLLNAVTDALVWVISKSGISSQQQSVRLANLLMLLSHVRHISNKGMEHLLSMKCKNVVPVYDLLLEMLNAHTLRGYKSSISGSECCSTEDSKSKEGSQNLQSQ
T1 sequence (P19785 whole entry, looked up): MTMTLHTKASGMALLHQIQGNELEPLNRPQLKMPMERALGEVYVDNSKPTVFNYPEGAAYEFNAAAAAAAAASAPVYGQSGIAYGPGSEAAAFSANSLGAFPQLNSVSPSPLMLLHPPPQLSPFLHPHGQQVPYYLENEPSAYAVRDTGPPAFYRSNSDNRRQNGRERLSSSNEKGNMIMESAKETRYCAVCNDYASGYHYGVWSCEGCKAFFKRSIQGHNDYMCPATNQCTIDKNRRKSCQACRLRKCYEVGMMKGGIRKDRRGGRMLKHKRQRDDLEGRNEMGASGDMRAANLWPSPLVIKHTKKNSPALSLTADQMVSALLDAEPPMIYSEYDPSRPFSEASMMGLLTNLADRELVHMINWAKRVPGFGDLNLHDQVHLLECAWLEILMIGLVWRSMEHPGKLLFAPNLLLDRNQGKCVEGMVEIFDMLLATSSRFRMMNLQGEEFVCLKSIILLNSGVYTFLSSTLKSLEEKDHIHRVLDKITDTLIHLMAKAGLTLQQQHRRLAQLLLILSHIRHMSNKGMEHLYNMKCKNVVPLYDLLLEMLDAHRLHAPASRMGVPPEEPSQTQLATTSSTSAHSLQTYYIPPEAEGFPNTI
In short: (§1)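 Immature female NMRI mice, 20 days old (14.5 ± 1.2 g), in groups of 10, injected sc daily for 3 days with test compound in 0.1 mL olive oil. Uteri were removed 24 h after the last injection, Bouin-fixed, washed, dried and weighed. Groups were compared by Wilcoxon–Mann–Whitney U test.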

[3] = target: T1, Estrogen receptor (Mus musculus); test: Uterotrophic effect in mice at 1 ug (alpha=0.01); assay type: functional, tissue-based; conditions: Uterus; in short: as §1
[4] = target: T1, Estrogen receptor (Mus musculus); test: (§2) Uterotrophic effect in mice at 0 ug; assay type: functional, tissue-based; conditions: Uterus; in short: as §1
[5] = target: T1, Estrogen receptor (Mus musculus); test: Uterotrophic effect in mice at 1000 ug; assay type: functional, tissue-based; conditions: Uterus; in short: as §1
[6] = target: T1, Estrogen receptor (Mus musculus); test: Uterotrophic effect in mice at 100 ug; assay type: functional, tissue-based; conditions: Uterus; in short: as §1
[7] = target: T1, Estrogen receptor (Mus musculus); test: Percent inhibition of uterotrophic effect in mice at 5 ug; assay type: functional
In short: (§3)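 Antiestrogenic read-out: inhibition of estrone-stimulated uterine growth in immature female NMRI mice, 20 days old, in groups of 10. Test compound in 0.1 mL olive oil was given sc daily for 3 days. Uteri were taken 24 h after the last dose, fixed in Bouin's solution, washed, dried and weighed.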

[8] = target: T1, Estrogen receptor (Mus musculus); test: Percent inhibition of uterotrophic effect in mice at 50 ug; assay type: functional; in short: as §3
[9] = target: T1, Estrogen receptor (Mus musculus); test: Percent inhibition of uterotrophic effect in mice at 500 ug; assay type: functional; in short: as §3
[10] = target: T1, Estrogen receptor (Mus musculus); test: Antiuterotrophic effect in mice at 0 ug; assay type: functional; in short: as §3
[11] = target: T1, Estrogen receptor (Mus musculus); test: Antiuterotrophic effect in mice at 5 ug; assay type: functional; parameters: unit not given here; in short: as §3
[12] = target: T1, Estrogen receptor (Mus musculus); test: Antiuterotrophic effect in mice at 50 ug; assay type: functional; parameters: unit not given here; in short: as §3
[13] = target: T1, Estrogen receptor (Mus musculus); test: Antiuterotrophic effect in mice at 500 ug; assay type: functional; parameters: unit not given here; in short: as §3
[14] = species on record: Rattus norvegicus; test: Percent change in body weight in rats at 2 mg; assay type: functional
In short: (§4)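 DMBA-induced, hormone-dependent mammary adenocarcinoma in SD rats. Dose is per kg body weight and day, given once daily Monday–Thursday and doubled on Friday. Initial tumors were counted at the start and new tumors during the test. Tumors were scored as complete remission (not palpable), partial remission (≥50% size reduction), no change or progression. Tumor area and body weight change were recorded.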

[15] = species on record: Rattus norvegicus; test: Percent change in body weight in rats at 5 mg; assay type: functional; in short: as §4
[16] = species on record: Rattus norvegicus; test: Percent unchanged tumors in DMBA-induced hormone dependent mammary carcinoma in rats at 5 mg dose; assay type: functional; in short: as §4
[17] = species on record: Rattus norvegicus; test: Percent complete remission in DMBA-induced hormone dependent mammary carcinoma in rats at 5 mg dose; assay type: functional; in short: as §4
[18] = species on record: Rattus norvegicus; test: Percent partial remission in DMBA-induced hormone dependent mammary carcinoma in rats at 5 mg dose; assay type: functional; in short: as §4
[19] = species on record: Rattus norvegicus; test: Percent unchanged tumors in DMBA-induced hormone dependent mammary carcinoma in rats at 2 mg dose; assay type: functional; in short: as §4
[20] = species on record: Rattus norvegicus; test: Initial tumor number of DMBA-induced hormone dependent mammary carcinoma in rats prior to 2 mg dose; assay type: functional; in short: as §4
[21] = species on record: Rattus norvegicus; test: Final tumor number of DMBA-induced hormone dependent mammary carcinoma in rats after 2 mg dose; assay type: functional; in short: as §4
[22] = species on record: Rattus norvegicus; test: Initial tumor number of DMBA-induced hormone dependent mammary carcinoma in rats prior to 5 mg dose; assay type: functional; in short: as §4
[23] = species on record: Rattus norvegicus; test: Final tumor number of DMBA-induced hormone dependent mammary carcinoma in rats after 5 mg dose; assay type: functional; in short: as §4
[24] = species on record: Rattus norvegicus; test: Percent partial remission in DMBA-induced hormone dependent mammary carcinoma in rats at 2 mg dose; assay type: functional; in short: as §4
[25] = species on record: Rattus norvegicus; test: Percent progressive tumors in DMBA-induced hormone dependent mammary carcinoma in rats at 5 mg dose; assay type: functional; in short: as §4
[26] = species on record: Rattus norvegicus; test: Percent change in total tumor area of DMBA-induced hormone dependent mammary carcinoma in rats at 2 mg dose (alpha <0.05); assay type: functional; in short: as §4
[27] = species on record: Rattus norvegicus; test: Percent progressive tumors in DMBA-induced hormone dependent mammary carcinoma in rats at 2 mg dose; assay type: functional; in short: as §4
[28] = species on record: Rattus norvegicus; test: Percent complete remission in DMBA-induced hormone dependent mammary carcinoma in rats at 2 mg dose; assay type: functional; in short: as §4
[29] = species on record: Rattus norvegicus; test: Percent change in total tumor area of DMBA-induced hormone dependent mammary carcinoma in rats at 5 mg dose (alpha <0.05)
[30] = target: T1, Estrogen receptor (Mus musculus); test: (§5) Uterotrophic effect in mice at 10 ug; assay type: functional, tissue-based; conditions: Uterus; in short: as §1
[31] = target: T1, Estrogen receptor (Mus musculus); test: Uterotrophic effect in mice at 0.1 ug; assay type: functional, tissue-based; conditions: Uterus; in short: as §1
[32] = target: T1, Estrogen receptor (Mus musculus); test: (§6) Uterotrophic effect in mice at 1 ug; assay type: functional, tissue-based; conditions: Uterus; in short: as §1
[33] = target: T1, Estrogen receptor (Mus musculus); test: Anti-estrogenic activity in mice at 0 ug; assay type: functional; in short: as §3
[34] = target: T1, Estrogen receptor (Mus musculus); test: Anti-estrogenic activity in mice at 50 ug; assay type: functional; in short: as §3
[35] = target: T1, Estrogen receptor (Mus musculus); test: Anti-estrogenic activity in mice at 500 ug; assay type: functional; in short: as §3
[36] = target: T1, Estrogen receptor (Mus musculus); test: as §2; assay type: functional, tissue-based; parameters: unit not given here; conditions: Uterus; in short: as §1
[37] = target: T1, Estrogen receptor (Mus musculus); test: as §6; assay type: functional, tissue-based; parameters: unit not given here; conditions: Uterus; in short: as §1
[38] = target: T1, Estrogen receptor (Mus musculus); test: as §5; assay type: functional, tissue-based; parameters: unit not given here; conditions: Uterus; in short: as §1
[39] = target: T1, Estrogen receptor (Mus musculus); test: Uterotrophic effect in mice at 1 ug (alpha =0.01); assay type: functional, tissue-based; conditions: Uterus; in short: as §1
[40] = target: T1, Estrogen receptor (Mus musculus); test: Uterotrophic effect in mice at 100 ug (alpha =0.01); assay type: functional, tissue-based; conditions: Uterus; in short: as §1
[41] = target: T1, Estrogen receptor (Mus musculus); test: Uterotrophic effect in mice at 10 ug (alpha =0.01); assay type: functional, tissue-based; conditions: Uterus; in short: as §1

Cc1ccc(O)cc1C(C)C(C)c1cc(O)ccc1C (centres undefined)
relative binding affinity (RBA) [1]: 5.2
Effect [2]: 14.2
Effect [3]: 13.7
Effect [4]: 11.1
Effect [5]: 17.4
Effect [6]: 12.5
inhibition [7]: 5%
inhibition [8]: 20%
inhibition [9]: 35%
Effect [10]: 14.4
Effect [11]: 45.4
Effect [12]: 40.6
Effect [13]: 35.6
Body weight [14]: 1.5
Body weight [15]: 1.1
Tumors [16]: 25%
Tumors [17]: 15%
Tumors [18]: 4%
Tumors [19]: 29%
No. of tumors [20]: 23
No. of tumors [21]: 25
No. of tumors [22]: 25
No. of tumors [23]: 23
Tumors [24]: 4%
Tumors [25]: 56%
Tumor area [26]: 245
Tumors [27]: 56%
Tumors [28]: 11%
Tumor area [29]: 283

CC(c1ccc(O)cc1)C(C)c1ccc(O)cc1 (centres undefined)
relative binding affinity (RBA) [1]: 12
Effect [30]: 28
Effect [31]: 17.7
Effect [4]: 11.8
Effect [32]: 22.6
Effect [5]: 34.8
Effect [6]: 42.2
inhibition [7]: 12%
inhibition [8]: 26%
inhibition [9]: 28%
Effect [33]: 14.4
Effect [34]: 38.7
Effect [35]: 37.8
Effect [11]: 43.3

CC(c1ccc(O)cc1F)C(C)c1ccc(O)cc1F (centres undefined)
relative binding affinity (RBA) [1]: 15
Effect [36]: 11.8
Effect [37]: 50.2
Effect [38]: 51.4

CC(c1cc(O)ccc1Cl)C(C)c1cc(O)ccc1Cl (centres undefined)
relative binding affinity (RBA) [1]: 1.7
Effect [30]: 26.5
Effect [4]: 11.1
Effect [32]: 13
Effect [6]: 41.8
inhibition [7]: 21%
inhibition [8]: 24%
inhibition [9]: 30%
Effect [10]: 14.4
Effect [11]: 40.1
Effect [12]: 39.3
Effect [13]: 37.2

CCc1cc(O)ccc1C(C)C(C)c1ccc(O)cc1CC (centres undefined)
relative binding affinity (RBA) [1]: 12
Effect [36]: 12.5
Effect [37]: 38.8
Effect [38]: 45.2
Effect [6]: 47

CC(c1ccc(O)cc1O)C(C)c1ccc(O)cc1O (centres undefined)
relative binding affinity (RBA) [1]: 2.1
Effect [36]: 12.5
Effect [37]: 15.4
Effect [38]: 20.3
Effect [5]: 34.6
Effect [6]: 26.2
inhibition [8]: 25%
inhibition [9]: 26%
Effect [10]: 14.4
Effect [11]: 50.6
Effect [12]: 39.1
Effect [13]: 38.7

CC(c1ccc(O)cc1Cl)C(C)c1ccc(O)cc1Cl (centres undefined)
relative binding affinity (RBA) [1]: 4.5
Effect [36]: 11.8
Effect [37]: 41.6
Effect [38]: 40.7

CC(c1cccc(O)c1)C(C)c1cccc(O)c1 (centres undefined)
relative binding affinity (RBA) [1]: 1
Effect [36]: 11.9
Effect [39]: 11.7
Effect [40]: 12.6
Effect [41]: 12.4
Effect [5]: 13.1
inhibition [7]: 13%
inhibition [8]: 25%
Effect [10]: 14.4
Effect [11]: 43
Effect [12]: 39
Effect [13]: 36.5

CC(c1ccc(O)cc1Br)C(C)c1ccc(O)cc1Br (centres undefined)
relative binding affinity (RBA) [1]: 3.4

Cc1cc(O)ccc1C(C)C(C)c1ccc(O)cc1C (centres undefined)
relative binding affinity (RBA) [1]: 29
Effect [30]: 39.4
Effect [31]: 29.2
Effect [36]: 11.8
Effect [32]: 36.5

CC(c1cc(O)ccc1O)C(C)c1cc(O)ccc1O (centres undefined)
relative binding affinity (RBA) [1]: 0.01
